PKA-R1A act – PKA-R1A complex activation; activation, % at 11.4 µM; P00514+P68181; PKA-R1A dissociation, Cy5-IP20 fluorescence polarization; scaled: DMSO 0%, 113 µM cGMP 100%; 340,000 tested, 0.083% active; AID 504707;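 active = percent activation above the mean of all tested compounds plus 3 SD, cut at about 19% in these data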;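 note: higher means more PKAc released from R1A so a rise in polarization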
CAL PDZ FP-1 – inhibitors of human CAL PDZ peptide binding. Q9HD26. 300,000 tested, 0.92% active. purified CAL PDZ, TMR-peptide fluorescence polarization, 1 h. inhibition, % at 24.9 µM. AID 602252;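 active = mean inhibition of at least 30% with at least half of replicates also reaching 30%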
CAL PDZ FP-2 – inhibitors of human CAL PDZ peptide binding. Q9HD26. inhibition, % at 20 µM. 330,000 tested, 0.02% active. purified CAL PDZ, TMR-peptide fluorescence polarization, 1 h;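 active = highest replicate inhibition of at least 40%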
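System: tagged CAL PDZ domain. Schedule: 1 h room-temperature incubation prior to read. Signal: fluorescence polarization (mP). Measure: percent inhibition from loss of millipolarization.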
NTR1 agonist – NTR1 (human) agonism; activation, % at 20 µM; 330,000 tested, 0.17% active; NTR1-U2OS beta-arrestin-GFP spot imaging, agonist mode; P30989;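 active = activation at or above 40% of the spot to cytoplasm intensity ratio, with at least 20 cells analyzed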
PKA-R2B activ – activates the human PKA-R2B holoenzyme complex; PKA-R2B holoenzyme dissociation, Cy5-IP20 fluorescence polarization; R2B truncated from residue 108, S112A mutant; 0% DMSO only, 100% 113 µM cGMP; activation, % at 11.4 µM; 340,000 tested, 0.079% active; AID 504700;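 active = activation above a cutoff set at the mean over all compounds plus 3 SD, cut at about 18% in these data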;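 note: higher means more holoenzyme dissociation and a rise in polarization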
Target sequence (P31323 whole entry, looked up, other chains not shown, the tested form may be a part): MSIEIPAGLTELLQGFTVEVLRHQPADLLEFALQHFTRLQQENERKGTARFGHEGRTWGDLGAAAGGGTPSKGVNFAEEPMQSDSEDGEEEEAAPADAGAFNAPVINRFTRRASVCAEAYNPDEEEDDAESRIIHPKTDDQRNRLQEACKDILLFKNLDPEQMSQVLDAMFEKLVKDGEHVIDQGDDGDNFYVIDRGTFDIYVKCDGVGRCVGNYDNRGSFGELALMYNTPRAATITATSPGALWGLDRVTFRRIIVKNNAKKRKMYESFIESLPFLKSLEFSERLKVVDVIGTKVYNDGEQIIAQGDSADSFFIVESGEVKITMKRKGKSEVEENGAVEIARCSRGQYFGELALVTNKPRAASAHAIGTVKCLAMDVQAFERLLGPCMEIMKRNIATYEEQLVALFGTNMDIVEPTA
dFosB act – activators of mouse delta FosB homodimer; P13346; purified delta FosB, TAMRA-CDK5 oligo fluorescence polarization; percent of positive-control signal above neutral wells; activation, % at 25 µM; 340,000 tested, 0.99% active; AID 493131;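 active = mean activation above about 17%, with every replicate also reaching it, limit read from the data, passing the limit was not always enough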
A number is an active result; - = inactive; . = no result shown. Rows were chosen to be rich in hits. Some 2% of all compounds tested hit in one or more screens of this group.

SMILES	PKA-R1A act	CAL PDZ FP-1	CAL PDZ FP-2	NTR1 agonist	PKA-R2B activ	dFosB act
COc1cc(Br)cc(/C=N/NC(=O)Cc2ccccc2)c1O	-	-	-	-	-	-
Nc1nc(SCC(=O)Nc2ccc([N+](=O)[O-])cc2)[nH]c(=O)c1NC(=O)c1ccc(Br)cc1	-	-	-	-	-	50
Cc1ccc(CCNC(=O)C2CCN(S(=O)(=O)c3cccc4nonc34)CC2)cc1	-	-	-	-	-	-
Cc1cc(C)n(CC(O)CN(c2ccccc2)S(=O)(=O)c2ccccc2)n1 (centres undefined)	-	.	-	-	-	-
Cc1cc(C)c2c(c1)/C(=N/NC(=S)Nc1ccc(F)cc1)CCC2	-	-	-	-	-	31.4
CCOc1ccc(-c2c(C(=O)N/N=C/c3ccc(O)cc3)nnn2-c2nonc2N)cc1	-	-	-	-	-	-
CCOC(=O)c1sc(NC(=O)Nc2ccc(Cl)cc2)nc1C	-	52	-	-	-	-
CCOC(=O)CSc1nnc(CNC(=O)c2cccc(C)c2)n1-c1ccccc1OC	-	-	.	-	-	-
CCc1ccc2nc3n[nH]c(N)c3cc2c1	-	-	-	-	-	-
COc1cc(OC)cc(-c2oc(=O)c3cc(OC)c(OC)cc3c2C(F)(F)F)c1	-	-	-	-	-	-
COc1ccc(COC(=O)C2CCN(S(=O)(=O)c3ccc(OC)c(OC)c3)CC2)cc1	-	-	-	-	-	-
CCOC(=O)CSc1nnc(CNC(=O)c2cccc(C)c2)n1C	-	76	-	-	-	-
Cc1sc2nc(CN3CCCC3)nc(N3CCN(S(=O)(=O)c4ccccc4)CC3)c2c1C	-	.	-	-	-	42
CN(C)CCN(C(=O)c1ccc2ccccc2c1)c1nc2cc3c(cc2s1)OCO3	-	.	.	.	-	.
N=C1C(c2nc3ccccc3s2)=C(O)CN1NC(=O)c1ccccc1[N+](=O)[O-]	-	-	-	-	-	-
Cc1cc(C(=O)NNC(=O)c2cccc(C(F)(F)F)c2)no1	-	45.0	-	-	-	-
CC1(O)C(=O)C=C2C=C(c3ccc(C#N)cc3)OC=C2C1=O (centres undefined)	.	.	.	-	.	.
Cc1ccc(-c2nn(-c3ccccc3)cc2/C=C(\C#N)C(=O)NCc2ccccc2)cc1	-	-	-	-	-	-
NC(=S)N/N=C/c1ccc(C23CC4CC(CC(C4)C2)C3)cc1	.	.	.	44	.	.
Cc1c(C(=O)N2CCCCC2)c(S(=O)(=O)NCc2ccc(Cl)cc2)c(C)n1C	-	77.1	-	-	-	-
CC[C@H](C)[C@@H](C(=O)NCCCCCCCCCCC(=O)N1CCN(C(=O)OC(C)(C)C)CC1)n1cc(CCCCN=C(NC(=O)OC(C)(C)C)NC(=O)OC(C)(C)C)nn1	.	.	.	63	.	.
O=C(NNC(=O)c1ccccc1-n1cccc1)c1ccc(Cl)nc1	-	-	-	-	-	-
COc1ccc(O)c(C(=O)c2coc(=N)c(C(=O)Nc3ccc(SC(F)F)cc3)c2)c1	-	40	-	-	-	-
COc1ccc(OC)c2nc3c(C(=O)NCCN(C)C)cccc3nc12	-	-	-	.	-	87
COc1ccc(NC(=O)CSc2nc3sc(C)cc3c(=O)n2C)c(OC)c1	-	79.8	-	-	-	-
SMILES	PKA-R1A act	CAL PDZ FP-1	CAL PDZ FP-2	NTR1 agonist	PKA-R2B activ	dFosB act
COc1cc(OC)c(OC)cc1/C=N/NC(=O)CC1C(=O)NN=C1C (centres undefined)	-	36	-	-	-	-
COc1cccc(NC(=S)NC(Cc2ccccc2)c2ccccc2)c1 (centres undefined)	-	.	.	.	-	.
CCOc1ccccc1NC(=O)N1CCCC(c2nc(-c3ccc(C)o3)no2)C1 (centres undefined)	-	76	-	-	-	-
CC(C)[C@H](NS(=O)(=O)c1ccccc1)C(=O)OCc1cc([N+](=O)[O-])cc2c1OCOC2	-	-	-	.	-	-
CCOC(=O)c1cnn(-c2ccccc2)c1N	-	-	-	-	-	-
Cc1cccc(C(=O)OC(C)CN2C(C)CCCC2C)c1 (centres undefined)	-	-	-	-	-	-
Cc1cccc(/C(N)=N/OC(=O)c2cccs2)c1	-	53.1	-	-	-	-
COc1ccccc1Nc1n[nH]c(=S)s1	-	78	-	-	-	-
OC1CCCN(Cc2ccc3ccc4cccc5ccc2c3c45)C1 (centres undefined)	-	-	-	-	-	68
